Test results as given in ChEMBL document CHEMBL3804768, “Structure-Activity Relationship Studies of Mitogen Activated Protein Kinase Interacting Kinase (MNK) 1 and 2 and BCR-ABL1 Inhibitors Targeting Chronic Myeloid Leukemic Cells” (J Med Chem, 2016).

Key:
[1] = molecular target: Tyrosine-protein kinase ABL1 (Homo sapiens) (UniProt P00519); assay: Inhibition of ABL1 in human K562 cells over expressing eIF4E assessed as reduction in phosphorylation of Crkl at Tyr207 after 24 hrs by Western blot analysis; format: cell-based
Summary of the method: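 K562 eIF4E-overexpressing cells were treated at 100, 500 and 1000 nM for 24 h and lysed in RIPA buffer with SDS and protease/phosphatase inhibitors. Equal protein was resolved on 4-12% Bis-Tris gels and blotted to PVDF, with blocking in 5% BSA/PBST. The blot was probed overnight at 4 °C with a Bcr/Abl activity antibody cocktail for Crkl and phospho-Crkl Tyr207, and detected by ECL chemiluminescence.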

[2] = molecular target: Vascular endothelial growth factor receptor 2 (Homo sapiens, UniProt P35968); assay: Inhibition of human recombinant VEGFR2 expressed in sf21 cells using Poly(Glu:Tyr) as substrate in presence of [gamma32P]ATP
[3] = molecular target: T1, Receptor-type tyrosine-protein kinase FLT3 (Homo sapiens, UniProt P36888); assay: Inhibition of human recombinant FLT3 expressed in sf21 cells using Poly(Glu:Tyr) as substrate in presence of [gamma32P]ATP
T1 sequence (P36888 whole entry): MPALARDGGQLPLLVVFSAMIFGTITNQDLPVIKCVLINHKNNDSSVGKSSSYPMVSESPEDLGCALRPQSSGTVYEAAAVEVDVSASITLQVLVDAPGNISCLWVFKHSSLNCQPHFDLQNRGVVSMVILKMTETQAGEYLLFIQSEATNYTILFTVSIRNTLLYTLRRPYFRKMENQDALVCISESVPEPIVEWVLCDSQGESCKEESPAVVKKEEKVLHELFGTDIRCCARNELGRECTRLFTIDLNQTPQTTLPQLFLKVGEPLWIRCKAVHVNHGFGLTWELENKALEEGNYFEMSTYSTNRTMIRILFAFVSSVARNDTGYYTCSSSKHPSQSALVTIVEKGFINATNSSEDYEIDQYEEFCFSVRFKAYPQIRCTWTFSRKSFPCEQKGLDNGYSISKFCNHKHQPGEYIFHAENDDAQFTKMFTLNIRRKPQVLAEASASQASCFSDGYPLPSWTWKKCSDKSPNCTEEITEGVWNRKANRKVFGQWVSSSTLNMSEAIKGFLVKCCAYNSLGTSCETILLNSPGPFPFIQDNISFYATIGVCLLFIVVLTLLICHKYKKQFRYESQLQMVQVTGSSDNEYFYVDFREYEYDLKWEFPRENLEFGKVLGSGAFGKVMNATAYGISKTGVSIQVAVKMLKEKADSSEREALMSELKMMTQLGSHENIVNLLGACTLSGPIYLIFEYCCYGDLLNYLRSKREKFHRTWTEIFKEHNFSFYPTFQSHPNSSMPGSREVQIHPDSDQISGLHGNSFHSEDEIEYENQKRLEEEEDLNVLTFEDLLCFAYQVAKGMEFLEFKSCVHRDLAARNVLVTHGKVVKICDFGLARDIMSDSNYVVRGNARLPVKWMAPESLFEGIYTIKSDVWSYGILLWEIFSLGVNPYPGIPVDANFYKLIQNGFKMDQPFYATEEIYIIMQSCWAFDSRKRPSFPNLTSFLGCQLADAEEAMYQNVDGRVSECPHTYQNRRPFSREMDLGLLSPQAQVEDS

[4] = Plasma protein binding in human; format: ADME, cell-free; settings: read-out: PPB (converted)
Cytochrome P450 3A4 = Cytochrome P450 3A4 (Homo sapiens, UniProt P08684); assay: Inhibition of CYP3A4 (unknown origin); format: ADME
[5] = Half life in CD1 mouse at 10 mg/kg, iv; format: ADME, organism-based; settings: in vivo
[6] = molecular target: Platelet-derived growth factor receptor alpha (Homo sapiens, UniProt P16234); assay: Inhibition of human recombinant PDGFRalpha expressed in sf21 cells using Poly(Glu:Tyr) as substrate in presence of [gamma32P]ATP
[7] = molecular target: MAP kinase-interacting serine/threonine-protein kinase 1 (Homo sapiens, UniProt Q9BUB5); assay: Inhibition of N-terminal GST-tagged MNK1 kinase domain (37 to 341 residues) (unknown origin) expressed in Escherichia coli BL21(DE3) cells using JH3 peptide substrate preincubated for 10 mins followed by substrate addition measured after 60 mins by mobility shift assay
[8] = Clearance in CD1 mouse at 10 mg/kg, iv; format: ADME, organism-based; settings: in vivo
[9] = molecular target: MAP kinase-interacting serine/threonine-protein kinase 1/2 (Homo sapiens, UniProt Q9HBH9+Q9BUB5); assay: Inhibition of MNK1/MNK2 in human HeLa cells assessed as reduction in phosphorylation of eIF4E at Ser209 after 2 hrs by AlphaScreen SureFire assay; format: cell-based
Summary of the method: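 HeLa cells were grown in DMEM with 10% FBS and penicillin/streptomycin, seeded at 30,000 per well and left 24 h. They were then exposed to serially diluted compound in serum-free DMEM for 2 h at 37 °C and lysed with shaking for 20 min. Phospho-eIF4E Ser209 was read by AlphaScreen SureFire with 2 h acceptor and 2 h donor steps at room temperature. Dose response was run in triplicate.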

Mus musculus [10] = assay: Toxicity in NOD-SCID mouse xenografted with human K562 cells over expressing eIF4E assessed as body weight loss at 100 mg/kg, po qd administered through oral gavage for 14 days; format: organism-based; settings: in vivo, 336 h
[11] = molecular target: Proto-oncogene tyrosine-protein kinase receptor Ret (Homo sapiens, UniProt P07949); assay: Inhibition of human recombinant RET expressed in sf21 cells using Poly(Glu:Tyr) as substrate in presence of [gamma32P]ATP
K562 = assay: Antiproliferative activity against human K562 cells over expressing eIF4E after 48 hrs by Cell-Titer-Glo luminescent cell viability assay; format: functional; settings: K562, 48 h
Summary of the method: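 Cells seeded at 5000 per well in growth medium, exposed to serial doses from 0.003 μM to 50 μM for 48 h at 37 °C, 5% CO2. Viability was read by CellTiter-Glo luminescence and GI50 taken from the dose-response curve. Dose response was run in triplicate and the curve repeated twice. K562 eIF4E-overexpressing cells were cultured in RPMI with 10% FBS.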

[12] = Half life in CD1 mouse at 5 mg/kg, iv; format: ADME, organism-based; settings: in vivo
Mus musculus [13] = assay: Toxicity in NOD-SCID mouse xenografted with human K562 cells over expressing eIF4E assessed as body weight loss at 100 to 200 mg/kg, po qd administered through oral gavage for 14 days; format: organism-based; settings: in vivo, 336 h
[14] = Clearance in CD1 mouse at 5 mg/kg, iv; format: ADME, organism-based; settings: in vivo

Cytochrome P450 3A4, sequence (P08684 whole entry): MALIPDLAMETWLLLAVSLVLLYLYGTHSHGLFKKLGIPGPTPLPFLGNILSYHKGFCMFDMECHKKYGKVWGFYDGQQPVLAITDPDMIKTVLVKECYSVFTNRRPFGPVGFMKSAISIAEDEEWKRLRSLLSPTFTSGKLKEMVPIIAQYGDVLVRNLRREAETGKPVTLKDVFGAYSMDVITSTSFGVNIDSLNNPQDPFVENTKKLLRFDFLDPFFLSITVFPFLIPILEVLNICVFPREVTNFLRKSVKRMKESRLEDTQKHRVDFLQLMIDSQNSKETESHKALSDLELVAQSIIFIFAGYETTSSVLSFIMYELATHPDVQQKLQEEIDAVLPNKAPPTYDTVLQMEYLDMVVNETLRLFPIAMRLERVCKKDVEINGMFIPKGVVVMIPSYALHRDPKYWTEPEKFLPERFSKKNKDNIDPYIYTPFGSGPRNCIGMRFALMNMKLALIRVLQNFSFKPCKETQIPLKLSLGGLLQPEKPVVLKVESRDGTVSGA
MAP kinase-interacting serine/threonine-protein kinase 1, sequence (Q9BUB5 whole entry, the tested form may be a part): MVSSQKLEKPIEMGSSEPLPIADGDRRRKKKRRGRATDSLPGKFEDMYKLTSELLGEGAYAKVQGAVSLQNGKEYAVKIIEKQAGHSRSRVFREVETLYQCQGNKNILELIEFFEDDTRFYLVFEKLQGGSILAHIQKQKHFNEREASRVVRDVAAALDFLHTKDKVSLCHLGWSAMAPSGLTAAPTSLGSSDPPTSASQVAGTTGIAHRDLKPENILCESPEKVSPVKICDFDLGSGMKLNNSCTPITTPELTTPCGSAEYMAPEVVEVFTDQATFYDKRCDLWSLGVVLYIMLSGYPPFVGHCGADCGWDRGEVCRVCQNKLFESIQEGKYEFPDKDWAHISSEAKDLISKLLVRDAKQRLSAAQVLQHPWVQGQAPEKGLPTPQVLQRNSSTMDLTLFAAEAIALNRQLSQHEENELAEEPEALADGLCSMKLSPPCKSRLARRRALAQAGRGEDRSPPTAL
Tyrosine-protein kinase ABL1 (Homo sapiens), sequence (P00519 whole entry): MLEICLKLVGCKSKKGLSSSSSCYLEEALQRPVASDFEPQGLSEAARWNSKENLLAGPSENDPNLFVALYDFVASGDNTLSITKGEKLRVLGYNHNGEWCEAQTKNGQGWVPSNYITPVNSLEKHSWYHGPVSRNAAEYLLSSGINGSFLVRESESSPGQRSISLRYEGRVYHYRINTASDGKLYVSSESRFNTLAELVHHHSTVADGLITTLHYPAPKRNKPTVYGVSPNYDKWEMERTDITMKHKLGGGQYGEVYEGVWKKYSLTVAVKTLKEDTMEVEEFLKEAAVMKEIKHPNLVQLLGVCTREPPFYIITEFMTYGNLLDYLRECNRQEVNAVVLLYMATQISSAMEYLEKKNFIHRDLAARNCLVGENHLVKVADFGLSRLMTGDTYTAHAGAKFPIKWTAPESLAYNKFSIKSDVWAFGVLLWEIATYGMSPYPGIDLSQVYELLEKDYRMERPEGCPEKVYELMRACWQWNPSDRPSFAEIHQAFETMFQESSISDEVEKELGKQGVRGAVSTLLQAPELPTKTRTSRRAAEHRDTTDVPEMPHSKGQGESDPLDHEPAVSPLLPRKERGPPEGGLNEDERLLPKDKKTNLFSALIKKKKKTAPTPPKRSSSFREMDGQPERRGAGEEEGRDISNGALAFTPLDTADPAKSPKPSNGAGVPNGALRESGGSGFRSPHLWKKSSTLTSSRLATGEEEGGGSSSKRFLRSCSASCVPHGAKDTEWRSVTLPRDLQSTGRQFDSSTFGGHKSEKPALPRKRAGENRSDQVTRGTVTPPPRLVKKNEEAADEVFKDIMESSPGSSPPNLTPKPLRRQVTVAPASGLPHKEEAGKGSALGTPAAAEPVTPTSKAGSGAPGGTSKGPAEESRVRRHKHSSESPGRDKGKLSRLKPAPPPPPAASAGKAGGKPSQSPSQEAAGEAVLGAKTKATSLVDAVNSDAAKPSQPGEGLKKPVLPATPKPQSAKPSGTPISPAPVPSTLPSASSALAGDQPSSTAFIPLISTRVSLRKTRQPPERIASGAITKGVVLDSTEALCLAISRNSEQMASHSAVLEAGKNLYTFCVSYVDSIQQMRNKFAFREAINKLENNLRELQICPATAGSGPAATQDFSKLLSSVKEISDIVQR
Platelet-derived growth factor receptor alpha, sequence (P16234 whole entry, the tested form may be a part): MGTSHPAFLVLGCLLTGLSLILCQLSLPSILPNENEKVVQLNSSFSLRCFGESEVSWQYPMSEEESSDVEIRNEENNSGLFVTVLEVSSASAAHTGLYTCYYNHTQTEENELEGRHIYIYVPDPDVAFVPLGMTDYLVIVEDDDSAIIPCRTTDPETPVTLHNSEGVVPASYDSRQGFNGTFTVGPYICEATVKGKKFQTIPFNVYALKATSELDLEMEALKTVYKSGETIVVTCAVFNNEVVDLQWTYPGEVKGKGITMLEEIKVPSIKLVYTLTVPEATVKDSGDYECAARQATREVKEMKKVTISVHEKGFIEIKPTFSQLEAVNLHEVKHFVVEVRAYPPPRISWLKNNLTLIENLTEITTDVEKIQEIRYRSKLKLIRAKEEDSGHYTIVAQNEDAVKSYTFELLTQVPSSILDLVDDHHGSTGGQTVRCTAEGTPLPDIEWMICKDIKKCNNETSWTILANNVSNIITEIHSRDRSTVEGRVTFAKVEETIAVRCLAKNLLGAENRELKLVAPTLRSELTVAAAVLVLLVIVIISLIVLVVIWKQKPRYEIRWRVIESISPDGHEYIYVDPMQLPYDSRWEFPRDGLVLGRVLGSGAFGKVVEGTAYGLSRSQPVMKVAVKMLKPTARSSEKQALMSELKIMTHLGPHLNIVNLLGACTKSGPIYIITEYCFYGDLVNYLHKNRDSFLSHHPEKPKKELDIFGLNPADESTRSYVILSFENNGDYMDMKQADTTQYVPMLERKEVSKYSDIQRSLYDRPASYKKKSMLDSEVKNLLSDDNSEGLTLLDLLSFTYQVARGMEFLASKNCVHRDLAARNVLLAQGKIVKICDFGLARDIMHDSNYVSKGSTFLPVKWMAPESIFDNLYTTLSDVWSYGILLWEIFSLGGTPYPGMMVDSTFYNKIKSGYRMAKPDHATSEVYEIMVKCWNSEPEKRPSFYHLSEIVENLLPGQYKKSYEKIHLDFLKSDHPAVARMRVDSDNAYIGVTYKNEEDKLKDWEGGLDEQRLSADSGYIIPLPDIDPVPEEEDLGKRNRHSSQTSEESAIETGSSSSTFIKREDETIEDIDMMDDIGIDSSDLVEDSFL
Proto-oncogene tyrosine-protein kinase receptor Ret, sequence (P07949 whole entry): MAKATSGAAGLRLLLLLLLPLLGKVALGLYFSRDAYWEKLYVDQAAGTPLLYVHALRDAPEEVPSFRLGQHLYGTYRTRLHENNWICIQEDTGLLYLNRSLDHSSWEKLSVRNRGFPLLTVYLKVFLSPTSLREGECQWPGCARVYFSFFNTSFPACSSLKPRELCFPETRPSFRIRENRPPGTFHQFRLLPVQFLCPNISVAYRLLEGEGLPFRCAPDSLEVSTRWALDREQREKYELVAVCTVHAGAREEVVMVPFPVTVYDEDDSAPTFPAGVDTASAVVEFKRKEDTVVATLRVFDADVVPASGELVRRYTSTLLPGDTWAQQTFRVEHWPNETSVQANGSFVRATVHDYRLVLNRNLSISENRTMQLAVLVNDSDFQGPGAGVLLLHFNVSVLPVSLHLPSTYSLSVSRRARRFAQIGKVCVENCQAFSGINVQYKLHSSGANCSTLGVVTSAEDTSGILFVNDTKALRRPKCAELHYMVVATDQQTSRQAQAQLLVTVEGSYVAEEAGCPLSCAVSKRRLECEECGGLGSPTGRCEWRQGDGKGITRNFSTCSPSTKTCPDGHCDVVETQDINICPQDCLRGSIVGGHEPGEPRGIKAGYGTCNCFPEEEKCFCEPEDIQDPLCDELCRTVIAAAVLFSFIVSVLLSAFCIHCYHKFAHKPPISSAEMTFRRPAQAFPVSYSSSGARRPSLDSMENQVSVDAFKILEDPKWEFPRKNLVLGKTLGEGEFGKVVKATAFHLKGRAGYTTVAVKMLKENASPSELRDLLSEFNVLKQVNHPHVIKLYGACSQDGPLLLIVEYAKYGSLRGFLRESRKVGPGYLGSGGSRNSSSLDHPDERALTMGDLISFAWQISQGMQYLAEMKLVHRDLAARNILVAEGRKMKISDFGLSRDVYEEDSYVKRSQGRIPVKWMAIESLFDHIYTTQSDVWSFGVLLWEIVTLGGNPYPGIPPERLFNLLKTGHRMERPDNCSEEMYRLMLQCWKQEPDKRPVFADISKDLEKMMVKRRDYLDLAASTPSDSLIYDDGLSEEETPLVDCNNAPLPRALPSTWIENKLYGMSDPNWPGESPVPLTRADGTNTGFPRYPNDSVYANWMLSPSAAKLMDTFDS

| SMILES | inhibition [1] | IC50 [2] [µM] | IC50 [3] [µM] | fraction unbound [4] | IC50 (Cytochrome P450 3A4) [µM] | half-life [5] [h] | IC50 [6] [µM] | IC50 [7] [µM] | clearance [8] [mL/min/kg] | IC50 [9] [µM] | Activity (Mus musculus [10]) | IC50 [11] [µM] | GI50 (K562) [µM] | half-life [12] [h] | Activity (Mus musculus [13]) | clearance [14] [mL/min/kg] |
| --- | --- | --- | --- | --- | --- | --- | --- | --- | --- | --- | --- | --- | --- | --- | --- | --- |
| CN1CCN(Cc2ccc(NC(=O)CNc3ccc(-c4ccc(NC(=O)C5CC5)nc4)cc3F)cc2C(F)(F)F)CC1 | Dose-dependent effect | 0.021 | 0.02 | 0.0022 | > 30 | 2.2 | 1.28 | 0.2 | 50 | 0.28 | Non-toxic | 0.001 | 0.012 | – | – | – |
| CCN1CCN(Cc2ccc(NC(=O)CNc3ccc(-c4ccc(NC(=O)C5CC5)nc4)cc3)cc2C(F)(F)F)CC1 | Dose-dependent effect | 0.024 | 0.02 | 0.0008 | > 30 | – | 0.672 | 2.52 | – | 0.18 | – | 0.007 | 0.051 | 2.14 | Non-toxic | 45 |
